Assay results as given in article PMC10796979 (The Journal of Biological Chemistry, 2023).

T1: C3aR1 (Homo sapiens, UniProt Q16581)
T1 sequence (Q16581 1-482): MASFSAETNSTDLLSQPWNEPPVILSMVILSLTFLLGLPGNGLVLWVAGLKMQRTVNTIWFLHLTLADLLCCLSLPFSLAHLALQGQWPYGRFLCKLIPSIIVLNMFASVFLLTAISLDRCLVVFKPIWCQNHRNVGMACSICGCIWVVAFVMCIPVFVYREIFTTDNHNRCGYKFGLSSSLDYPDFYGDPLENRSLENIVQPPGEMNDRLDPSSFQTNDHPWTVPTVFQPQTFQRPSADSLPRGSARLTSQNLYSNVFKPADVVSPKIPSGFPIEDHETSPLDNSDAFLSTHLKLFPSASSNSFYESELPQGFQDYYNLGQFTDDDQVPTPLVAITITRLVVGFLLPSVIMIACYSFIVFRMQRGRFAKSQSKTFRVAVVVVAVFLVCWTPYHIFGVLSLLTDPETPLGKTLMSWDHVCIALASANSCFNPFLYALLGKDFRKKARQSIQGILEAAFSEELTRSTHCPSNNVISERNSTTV

T2: Complement C3a receptor 1 (C3aR1) fused to Rluc8 on the C-terminus (UniProt Q16581)
T2 sequence: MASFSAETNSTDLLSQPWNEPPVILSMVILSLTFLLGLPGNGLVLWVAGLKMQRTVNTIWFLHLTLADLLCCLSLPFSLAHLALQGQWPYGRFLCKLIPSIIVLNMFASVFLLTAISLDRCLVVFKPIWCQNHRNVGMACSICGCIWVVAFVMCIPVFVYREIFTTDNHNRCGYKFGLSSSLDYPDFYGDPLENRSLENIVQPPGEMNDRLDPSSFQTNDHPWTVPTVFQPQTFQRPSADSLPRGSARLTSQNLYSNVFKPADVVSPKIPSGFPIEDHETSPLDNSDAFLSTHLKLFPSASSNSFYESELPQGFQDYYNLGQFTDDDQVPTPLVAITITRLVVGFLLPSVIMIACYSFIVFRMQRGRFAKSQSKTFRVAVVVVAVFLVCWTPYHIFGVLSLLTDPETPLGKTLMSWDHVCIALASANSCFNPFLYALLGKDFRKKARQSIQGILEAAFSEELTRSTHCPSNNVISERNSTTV

B1: human TLQP-21 (peptide)
peptide: TLQPPSALRRRHYHHALPPSR
B2: mouse TLQP-21 (peptide)
peptide: TLQPPASSRRRHFHHALPPAR

Columns and labels:
C3aR1 [1] = molecular target: T1, C3aR1; test: Gi/o-mediated cAMP inhibition Glosensor assay; type: cell-based
3T3-L1 adipocytes = test: Lipolysis; type: cell-based; details: 30 min or 3 h incubation
Method in brief: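 3T3-L1 cells differentiated with insulin-containing medium and used 8–9 days after induction. Serum-starved in KRH buffer, then given ISO 50 nM plus test compound (10 nM to 1 μM) for 30 min or 3 h. Medium heat-inactivated at 60 °C for 20 min, then glycerol measured colorimetrically at 540 nm. Glycerol normalised to Bradford protein and expressed as fold over control in the same experiment. One-way ANOVA with Tukey.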

C3aR1 [2] = molecular target: T1, C3aR1; test: ELISA surface expression; type: cell-based
C3aR1 [3] = molecular target: T1, C3aR1; test: C3aR1 G protein dissociation BRET assay; type: cell-based
Method in brief: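 HEK293T co-transfected 1:1:1:1 with Gα-Rluc8, Gβ1, GFP2-Gγ and C3aR1, repeated for each Gα subtype (i, o, z, s, olf, q, 11–15). Cells plated overnight in DMEM with 1% dialyzed FBS. Test compound (3×) added in duplicate in HBSS/20 mM HEPES/0.1% BSA/0.01% ascorbic acid, pH 7.4, for 60 min at 37 °C. Coelenterazine 400a (5 μM final) added for 15 min; read at 400/515 nm. GFP2/Rluc8 ratio fitted by log(agonist)-response; three independent experiments, mean and SEM.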

3T3-L1 cells = test: Fluo-4 calcium influx assay in 3T3-L1 cells; type: cell-based
Method in brief: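 3T3-L1 cells plated at 60% confluency on collagen-coated chamber slides. Next day, medium replaced with HBSS and cells loaded with 2.5 μM Fluo-4 AM for 30 min. Single cells imaged every second for 3 min, with treatment added at 30 s; UTP served as positive control. AUC over the first 60 s taken after background removal, with each cell normalised to its basal intensity. Values were normalised to control and rescaled to 0–1.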

C3aR1 [4] = molecular target: T1, C3aR1; test: C3aR1 β-arrestin1 recruitment BRET assay; type: cell-based
Method in brief: (§1)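 HEK293T co-transfected 1:3:15 with C-terminal Rluc8-tagged C3aR1, GRK2 and N-terminal Venus-β-arrestin1 or Venus-β-arrestin2, then plated overnight in DMEM with 1% dialyzed FBS. Cells washed, then test compound (3×) added in HBSS/HEPES buffer, pH 7.4. Coelenterazine h (5 μM final) added 15 min before reading at 485/530 nm, at time points up to 60 min, 37 °C. Net BRET was Venus/Rluc8 corrected against wells lacking Venus-arrestin, plotted against concentration.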

C3aR1 [5] = molecular target: T1, C3aR1; test: C3aR1 β-arrestin2 recruitment BRET assay; type: cell-based
Method in brief: as §1

[6] = molecular target: T2, Complement C3a receptor 1 (C3aR1) fused to Rluc8 on the C-terminus

Molecule | activity in FSK-induced Gi/o-mediated cAMP inhibition (C3aR1 [1]) | potentiation of adrenergic (ISO)-induced lipolysis (3T3-L1 adipocytes) | β-arr2-dependent C3aR1 internalization compared to C3a63-77 (C3aR1 [2]) | fold more potent to cause G protein dissociation compared to C3a63-77 (C3aR1 [3]; Gi/o/z subtypes) [fold] | G protein dissociation activity across Gi/o/z subtypes (C3aR1 [3]; all tested Gi/o/z subtypes) | G protein dissociation at Gs, Gq or G12/13 subtypes (C3aR1 [3]; full screen panel of Gα proteins) | induction of calcium influx by the compound alone (3T3-L1 cells) | β-arrestin1 recruitment potency compared to C3a63-77 (C3aR1 [4]) | β-arrestin2 recruitment potency compared to C3a63-77 (C3aR1 [5]) | recruitment of Venus-β-arrestin2 to C3aR1-Rluc8 by BRET, EC50 of the agonist [6] [nM] | recruitment of Venus-β-arrestin1 to C3aR1-Rluc8 by BRET, EC50 of the agonist [6] [nM]
NC(N)=NCCC[C@H](NC(=O)COCC(c1ccccc1)c1ccccc1)C(=O)O [SB290157] | shows agonist activity | did not potentiate | more potent and efficacious | ~10 | robust C3aR1 G protein dissociation agonist activity | no activity | does not induce calcium influx | more potent than C3a63-77 | more potent than C3a63-77 |  | 
B1 |  |  |  |  |  |  |  |  |  | 3180 | 
B2 |  |  |  |  |  |  |  |  |  | 542 | 191
